The results in this text go back to ChEMBL document CHEMBL3769310, “Scouting new sigma receptor ligands: Synthesis, pharmacological evaluation and molecular modeling of 1,3-dioxolane-based structures and derivatives” (Eur J Med Chem, 2016).

Calls of active or inactive are those of the source. Bounds are passed on as bounds.

Test [1] in a line: Displacement of [3H]DTG from sigma-2 receptor in guinea pig brain membranes after 120 mins by liquid scintillation counting method. The format is cell membranes, Cavia porcellus, Membrane. In short, it runs like this:
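Nonspecific with 5 µM DTG. Stopped with ice-cold 10 mM Tris pH 8.0, filtered on PEI-soaked GF/B, scintillation counted. Ki from duplicates, three experiments.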

Test [2] addresses Sigma non-opioid intracellular receptor 1 (Cavia porcellus, UniProt Q60492). In words: Displacement of [3H]-(+)-pentazocine from sigma-1 receptor in guinea pig brain membranes after 150 mins by liquid scintillation counting method. In kind it is cell membranes, Membrane.
Test [3] has as its system HeLa. In words: Selectivity ratio of Ki for sigma-2 receptor in guinea pig brain membranes to Ki for human 5-HT1A expressed in human HeLa cells. In kind it is cell-based.
Test [4] has as its system HeLa. In words: Selectivity ratio of Ki for sigma-1 receptor in guinea pig brain membranes to Ki for human 5-HT1A expressed in human HeLa cells. The format is cell-based.
Test [5] is filed under the species Cavia porcellus. In words: Selectivity ratio of Ki for sigma-1 receptor in guinea pig brain membranes to Ki for sigma-2 receptor in guinea pig brain membranes. In kind it is cell membranes.
The target in test [6] is T1, 5-hydroxytryptamine receptor 1A (Homo sapiens, UniProt P08908).
T1 sequence (P08908 whole entry): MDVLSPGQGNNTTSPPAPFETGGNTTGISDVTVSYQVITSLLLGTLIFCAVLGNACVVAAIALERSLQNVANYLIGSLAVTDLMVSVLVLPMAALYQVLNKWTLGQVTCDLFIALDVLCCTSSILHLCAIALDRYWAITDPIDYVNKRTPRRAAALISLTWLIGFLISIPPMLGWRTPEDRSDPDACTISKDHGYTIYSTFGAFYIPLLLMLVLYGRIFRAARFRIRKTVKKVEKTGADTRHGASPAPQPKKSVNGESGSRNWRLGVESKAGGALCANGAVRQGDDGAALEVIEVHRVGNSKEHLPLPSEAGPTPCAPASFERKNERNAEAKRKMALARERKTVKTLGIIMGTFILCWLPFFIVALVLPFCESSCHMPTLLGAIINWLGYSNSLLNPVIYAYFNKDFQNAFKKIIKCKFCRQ
In words: Displacement of [3H]8-OH-DPAT from human 5-HT1A expressed in human HeLa cells after 30 mins. In kind it is cell-based.

Test [7] concerns Rattus norvegicus. In words: Analgesic activity in Sprague-Dawley rat assessed as withdrawal latency at 1 mg/kg, sc measured after 30 to 120 mins by tail flick test. In kind it is functional, organism-based. In short, it runs like this: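 Male Sprague-Dawley rats, 180–200 g, 8–10 per group, dosed s.c. Radiant heat tail-flick with I.R. source on lower third of tail at 25 ± 1 °C. Basal latency 3–4 s, taken as mean of three readings at 5 min intervals. Cut-off 10 s. Latencies read at 30, 45, 60, 90 and 120 min after injection; saline group as control. Blinded observers; mean ± SE, two-way ANOVA then t test.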

Sigma non-opioid intracellular receptor 1, sequence (Q60492 whole entry): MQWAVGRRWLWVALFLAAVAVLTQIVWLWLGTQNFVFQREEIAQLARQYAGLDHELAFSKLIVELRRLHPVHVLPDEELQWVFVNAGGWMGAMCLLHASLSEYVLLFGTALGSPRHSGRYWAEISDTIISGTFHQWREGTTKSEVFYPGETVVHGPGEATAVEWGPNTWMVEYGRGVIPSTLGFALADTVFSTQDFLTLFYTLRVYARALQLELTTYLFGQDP

Compound `c1ccc(CC2CCN(CC3CSC(c4ccccc4)(c4ccccc4)O3)CC2)cc1` (centres undefined) displayed a pKi in test [1] of 7.55. This compound also had a Ki in test [2] of 0.012 µM. The Ratio Ki is greater than 83 in test [3], greater than 83 in test [4] and 2 in test [5].
In test [1], `c1ccc(CC2CCN(CC3COC4(CCCCC4)O3)CC2)cc1` (centres undefined) returned a pKi of 7.72. Also, the Ki in test [2] was 0.002 µM; in test [6], 0.162 µM. In addition, the Ratio Ki in test [3] was found to be 81; in test [4] it was 81; in test [5], 10.
On to `O[C@H]1[C@@H](CN2CCN(Cc3ccccc3)CC2)CCC1(c1ccccc1)c1ccccc1` (relative stereo), for which, in test [1], the pKi is given as 6.62. For the same compound, the Ki is 0.0355 µM in test [2] and 0.00724 µM in test [6]. The Ratio Ki in test [3] is 0.2; in test [4], 0.2; in test [5] it was 6.8.
`c1ccc(CN2CCN(CC3COC4(CCCCC4)O3)CC2)cc1` (centres undefined) returned a pKi in test [1] of 7.46. Further, the result in test [7] was inactive. In addition, the Ki in test [2] was 0.000741 µM; in test [6], greater than 1 µM. The Ratio Ki in test [3] was greater than 1350; in test [4], greater than 1350; in test [5], 47.
In the case of `c1ccc(CN2CCN(CC3COc4ccccc4O3)CC2)cc1` (centres undefined), the pKi in test [1] is 7.55. In test [2], this compound had a Ki of 0.0158 µM.
Take `c1ccc(CC2CCN(CC3COC(C4CCCCC4)(C4CCCCC4)O3)CC2)cc1` (centres undefined): the pKi in test [1] is reported as less than 6. In addition, the Ki in test [2] was 0.209 µM; in test [6] it was greater than 1 µM. The Ratio Ki in test [3], in test [4] and in test [5] was greater than 5 each time.
For the compound `O=C1C(CN2CCC(Cc3ccccc3)CC2)CCC1(c1ccccc1)c1ccccc1` (centres undefined), in test [1], the pKi amounted to 5.66. For the same compound, the inhibition constant Ki is 1.12 µM in test [2] and greater than 1 µM in test [6]. Besides, the figures for the Ratio Ki in test [3], in test [4] and in test [5] were 1, 1 and 2, respectively.
`c1ccc(CC2CCN(C[C@@H]3CO[C@@](c4ccccc4)(C4CCCCC4)O3)CC2)cc1` (relative stereo): the pKi in test [1] came out at 6.84. In addition, the Ki in test [2] is 0.0525 µM; in test [6], greater than 1 µM. For the same compound, the Ratio Ki in test [3] was greater than 19; in test [4], greater than 19; in test [5] it was 3.
Compound `O[C@@H]1[C@@H](CN2CCN(Cc3ccccc3)CC2)CCC1(c1ccccc1)c1ccccc1` (relative stereo) had a pKi in test [1] of 7. The Ki in test [2] is 0.038 µM; in test [6], 0.126 µM. The Ratio Ki in test [3], in test [4] and in test [5] was 3 each time.
For the compound `c1ccc(CC2CCN(CC3CCC(c4ccccc4)(c4ccccc4)O3)CC2)cc1` (centres undefined), the pKi in test [1] came to 6.69. The Ki was 0.174 µM in test [2] and greater than 1 µM in test [6]. In addition, the values for the Ratio Ki in test [3], in test [4] and in test [5] were greater than 6, greater than 6 and 1, respectively.
As for `c1ccc(CN2CCN(C[C@@H]3CO[C@@](c4ccccc4)(C4CCCCC4)O3)CC2)cc1` (relative stereo), the pKi in test [1] was 7.75. Also, the Ki is 0.0309 µM in test [2] and greater than 1 µM in test [6]. The Ratio Ki in test [3] was greater than 56; in test [4], greater than 56; in test [5], 1.
`c1ccc(CN2CCN(CC3CSC(c4ccccc4)(c4ccccc4)O3)CC2)cc1` (centres undefined) had a pKi in test [1] of 6.67. This compound showed a Ki in test [2] of 0.0631 µM. In addition, the Ratio Ki was greater than 16 in test [3], greater than 16 in test [4] and 3 in test [5].
`c1ccc(CN2CCN(CC3COC(c4ccccc4)(c4ccccc4)O3)CC2)cc1` (centres undefined) showed a pKi in test [1] of 8.38. Besides, the Ki is 0.0017 µM in test [2] and greater than 1 µM in test [6]. For the same compound, the Ratio Ki in test [3] is greater than 589; in test [4], greater than 589; in test [5] it was 3.
The compound `OCC(CN1CCC(Cc2ccccc2)CC1)OC(c1ccccc1)c1ccccc1` (centres undefined) showed a pKi in test [1] of 6.56. The figures for the inhibition constant (Ki) in test [2] and in test [6] were 0.2 µM and 0.417 µM, respectively. In addition, the Ratio Ki in test [3] was 2.5; in test [4], 2.5; in test [5], 1.
On to `c1ccc(CC2CCN(CCOC(c3ccccc3)c3ccccc3)CC2)cc1`, for which, in test [1], the pKi is on record as 6.77. For the same compound, the Ki is 0.0562 µM in test [2] and greater than 1 µM in test [6]. In addition, the Ratio Ki was greater than 18 in test [3], greater than 18 in test [4] and 3 in test [5].
Consider `c1ccc(CC2CCN(CC3COc4ccccc4O3)CC2)cc1` (centres undefined), for which the pKi in test [1] was 7.6. The compound further had a Ki in test [2] of 0.0166 µM.
Regarding `OCC(CN1CCN(Cc2ccccc2)CC1)OC(c1ccccc1)c1ccccc1` (centres undefined), in test [1], the pKi was 7.75. In addition, the Ki was 0.0112 µM in test [2] and greater than 1 µM in test [6]. Besides, the Ratio Ki in test [3] was greater than 89; in test [4], greater than 89; in test [5] it was 2.
`c1ccc(CN2CCN(C[C@H]3CO[C@@](c4ccccc4)(C4CCCCC4)O3)CC2)cc1` (relative stereo) came in with a pKi in test [1] of 7.79. Also, the Ki was 0.00107 µM in test [2] and greater than 1 µM in test [6]. Further, the Ratio Ki in test [3] is greater than 933; in test [4], greater than 933; in test [5], 15.
For the compound `c1ccc(CN2CCN(CC3CSC(c4ccccc4)(c4ccccc4)S3)CC2)cc1` (centres undefined), the pKi in test [1] is given as 5.64. In addition, the Ki in test [2] is 0.302 µM; in test [6], greater than 1 µM. Moreover, the results for the Ratio Ki in test [3], in test [4] and in test [5] were greater than 3, greater than 3 and 8, respectively.
Compound `O=C1C(CN2CCN(Cc3ccccc3)CC2)CCC1(c1ccccc1)c1ccccc1` (centres undefined) had a pKi in test [1] of 4.9. Further, the Ki in test [2] was 0.646 µM; in test [6], greater than 1 µM. The Ratio Ki in test [3] was greater than 1.5; in test [4], greater than 1.5; in test [5] it was 20.
Compound `O[C@H]1[C@@H](CN2CCC(Cc3ccccc3)CC2)CCC1(c1ccccc1)c1ccccc1` (relative stereo) came in with a pKi in test [1] of 5.66. The inhibition constant Ki was 0.282 µM in test [2] and 0.00759 µM in test [6]. The Ratio Ki in test [3] was found to be 0.02; in test [4], 0.02; in test [5], 8.
For `c1ccc(CC2CCN(C[C@H]3CO[C@@](c4ccccc4)(C4CCCCC4)O3)CC2)cc1`, in test [1], the pKi worked out at 6.43. In addition, the values for the Ki in test [2] and in test [6] were 0.0562 µM and greater than 1 µM, respectively. Besides, the Ratio Ki is greater than 18 in test [3], greater than 18 in test [4] and 7 in test [5].
Compound `c1ccc(CC2CCN(CC3CSC(c4ccccc4)(c4ccccc4)S3)CC2)cc1` (centres undefined) had a pKi in test [1] of 7.11. Moreover, the Ki was 0.0151 µM in test [2] and greater than 1 µM in test [6]. The Ratio Ki in test [3] is greater than 66; in test [4], greater than 66; in test [5], 5.
As for `c1ccc(CN2CCN(CCOC(c3ccccc3)c3ccccc3)CC2)cc1`, the negative logarithm of the Ki (pKi) in test [1] is reported as 7.95. Also, the Ki in test [2] was 0.0204 µM; in test [6] it was greater than 1 µM. The Ratio Ki in test [3] is greater than 89; in test [4], greater than 89; in test [5], 1.
Regarding `c1ccc(CN2CCN(CC3CCC(c4ccccc4)(c4ccccc4)O3)CC2)cc1` (centres undefined), the negative-log Ki (pKi) in test [1] was found to be 6.65. Also, the Ki in test [2] was 0.0871 µM; in test [6], greater than 1 µM. Further, the Ratio Ki in test [3] was greater than 11; in test [4], greater than 11; in test [5], 3.
On to `c1ccc(CC2CCN(CC3COC(c4ccccc4)(c4ccccc4)O3)CC2)cc1` (centres undefined), for which, in test [1], the pKi is on record as 8.2. Moreover, the inhibition constant (Ki) was 0.00219 µM in test [2] and 0.55 µM in test [6]. Further, the Ratio Ki in test [3] was determined as 251; in test [4] it was 251; in test [5], 3.
The compound `O[C@@H]1[C@@H](CN2CCC(Cc3ccccc3)CC2)CCC1(c1ccccc1)c1ccccc1` (relative stereo) yielded a pKi in test [1] of 5.05. Further, the figures for the Ki in test [2] and in test [6] were 0.229 µM and 0.0501 µM, respectively. Moreover, the results for the Ratio Ki in test [3], in test [4] and in test [5] were 0.21, 0.21 and 39, respectively.
`c1ccc(CN2CCN(CC3COC(C4CCCCC4)(C4CCCCC4)O3)CC2)cc1` (centres undefined) yielded a pKi in test [1] of 8.3. For the same compound, the Ki in test [2] is 0.00339 µM; in test [6], greater than 1 µM. The Ratio Ki in test [3] is greater than 29; in test [4] it was greater than 29; in test [5], 2.
